# Measurements from ChEMBL document CHEMBL4138242, “Synthesis and antibacterial evaluation of novel cationic chalcone derivatives possessing broad spectrum antibacterial activity” (Eur J Med Chem, 2018).
# Calls of active or inactive are those of the source.
# Columns and labels:
# Staphylococcus aureus [1] = test: Bactericidal activity against methicillin-resistant Staphylococcus aureus in presence of 50% sheep serum after 20 to 24 hrs; format: functional; details: read-out: MBC99.9
# Summary of the method: (§1)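 MRSA at 10⁵ CFU/mL in 50% MHB plus 50% sheep serum, plasma or defibrinated blood; serum and plasma were obtained by centrifugation at 3,500 rpm for 10 min. Aqueous dilutions prepared at 512-4 µg/mL were added 1:3 to the suspension and incubated for 20-24 h at 37 °C. Well contents (20 µL) were plated on MHA for 20-24 h, and MBC was the concentration giving no colonies.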
# Staphylococcus aureus [2] = test: Antibacterial activity against methicillin-resistant Staphylococcus aureus clinical isolate 0831010 after 16 to 20 hrs by broth microdilution method; format: functional
# Summary of the method: (§2)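 CLSI broth microdilution in Mueller-Hinton broth. A 4-6 h culture was diluted to about 10⁶ CFU/mL and mixed 1:1 with compound dilutions prepared at 256 to 0.5 µg/mL from aqueous stocks. Plates were incubated at 37 °C for 16-20 h and read visually for MIC. Each concentration was run in duplicate, and the experiment was repeated at least twice. Vancomycin and meropenem were comparators.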
# Escherichia coli [3] = test: Antibacterial activity against drug-resistant NDM1 producing Escherichia coli clinical isolate 1460 after 16 to 20 hrs by broth microdilution method; format: functional; summary of the method: as §2
# Escherichia coli [4] = test: Antibacterial activity against drug-resistant NDM1 producing Escherichia coli clinical isolate EA-14-61 after 16 to 20 hrs by broth microdilution method; format: functional; summary of the method: as §2
# Staphylococcus aureus [5] = test: Antibacterial activity against methicillin-resistant Staphylococcus aureus clinical isolate 20130911034sau after 16 to 20 hrs by broth microdilution method; format: functional; summary of the method: as §2
# Staphylococcus aureus [6] = test: Disruption of 24 hrs cultured Staphylococcus aureus ATCC 29213 biofilm assessed as cell viability in biofilm at 8 ug/ml after 24 hrs by crystal violet staining-based assay (reference value: 15.96 log10CFU/ml); format: functional
# Staphylococcus aureus [7] = test: Antibacterial activity against methicillin-resistant Staphylococcus aureus clinical isolate 20131012632sau after 16 to 20 hrs by broth microdilution method; format: functional; summary of the method: as §2
# Escherichia coli [8] = test: Antibacterial activity against drug-resistant NDM1 producing Escherichia coli clinical isolate Ecl-14-56 after 16 to 20 hrs by broth microdilution method; format: functional; summary of the method: as §2
# Staphylococcus aureus [9] = test: Antibacterial activity against Staphylococcus aureus ATCC 29213 at sub MIC after 20 passages; format: functional, organism-based
# Summary of the method: (§3)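 The MIC was first measured by broth microdilution. Cells grown at MIC/2 were then carried into a fresh MIC assay after each 24 h, repeated over 20 serial passages. Norfloxacin (S. aureus) and colistin (E. coli) served as control antibiotics. Resistance was defined as a >4-fold rise over the original MIC.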
# Escherichia coli [10] = test: Antibacterial activity against drug-resistant NDM1 producing Escherichia coli clinical isolate SM-15-84 after 16 to 20 hrs by broth microdilution method; format: functional; summary of the method: as §2
# Staphylococcus aureus [11] = test: Bactericidal activity against Staphylococcus aureus ATCC 29213 after 20 to 24 hrs; format: functional; details: read-out: MBC99.9
# Summary of the method: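 MBC: wells showing little or no turbidity in the broth microdilution MIC assay were plated (20 µL) on agar and incubated 20-24 h at 37 °C. MBC is the lowest concentration giving no colonies.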
# Enterococcus faecalis = test: Antibacterial activity against Enterococcus faecalis ATCC 29212 after 16 to 20 hrs by broth microdilution method; format: functional
# Summary of the method: (§4)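 Broth microdilution per CLSI. Bacteria grown 4-6 h (about 10⁸ CFU/mL), then diluted to about 10⁶ CFU/mL. Medium: Mueller-Hinton broth, except Luria-Bertani broth for E. coli. Compounds in sterile water, twofold series 256-0.5 µg/mL, mixed 1:1 with inoculum, 37 °C for 16-20 h. MIC is the lowest concentration without visible growth. Duplicate wells; experiment repeated at least twice.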
# Escherichia coli [12] = test: Antibacterial activity against drug-resistant NDM1 producing Escherichia coli clinical isolate EC-14-54 after 16 to 20 hrs by broth microdilution method; format: functional; summary of the method: as §2
# Escherichia coli [13] = test: Antibacterial activity against drug-resistant NDM1 producing Escherichia coli clinical isolate CF-15-61 after 16 to 20 hrs by broth microdilution method; format: functional; summary of the method: as §2
# Staphylococcus aureus [14] = test: Induction of inner membrane permeabilization in Staphylococcus aureus ATCC 29213 at 10 to 20 ug/ml measured every 2 mins for 12 mins by propidium iodide staining-based fluorescence assay; format: functional, organism-based
# Summary of the method: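 Mid-log cells (~10⁸ CFU/mL) were suspended in PBS (S. aureus) or HEPES/glucose/KCl (E. coli). They were preincubated with propidium iodide for 30 min (S. aureus) or 40 min (E. coli), and baseline fluorescence was read for 8 min. Compound was added to 20 µg/mL final, and fluorescence (ex 535/em 617 nm) was read every 2 min for 12 min.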
# Klebsiella pneumoniae [15] = test: Antibacterial activity against drug-resistant carbapenemase producing Klebsiella pneumoniae clinical isolate KP-13-54 after 16 to 20 hrs by broth microdilution method; format: functional; summary of the method: as §2
# Escherichia coli [16] = test: Antibacterial activity against drug-resistant NDM1 producing Escherichia coli clinical isolate Ecl-14-58 after 16 to 20 hrs by broth microdilution method; format: functional; summary of the method: as §2
# Staphylococcus aureus [17] = test: Disruption of 24 hrs cultured Staphylococcus aureus ATCC 29213 biofilm assessed as cell viability in biofilm at 2 ug/ml after 24 hrs by crystal violet staining-based assay (reference value: 15.96 log10CFU/ml); format: functional
# Escherichia coli [18] = test: Antibacterial activity against Escherichia coli ATCC 25922 at sub MIC after 20 passages; format: functional, organism-based; summary of the method: as §3
# Klebsiella pneumoniae [19] = test: Antibacterial activity against drug-resistant carbapenemase producing Klebsiella pneumoniae clinical isolate KP-14-5 after 16 to 20 hrs by broth microdilution method; format: functional; summary of the method: as §2
# Escherichia coli [20] = test: Antibacterial activity against drug-resistant NDM1 producing Escherichia coli clinical isolate Ecl-14-59 after 16 to 20 hrs by broth microdilution method; format: functional; summary of the method: as §2
# Escherichia coli [21] = test: Induction of cytoplasmic membrane depolarization in Escherichia coli ATCC 25922 at 10 to 20 ug/ml measured every 2 mins for 12 mins by DiSC35 dye-based fluorescence assay; format: functional, organism-based
# Summary of the method: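 Mid-log cells (~10⁸ CFU/mL) were suspended in PBS (S. aureus) or HEPES/glucose/KCl with EDTA (E. coli). They were preloaded with DiSC3(5) for 30 min (S. aureus) or 40 min (E. coli), and baseline fluorescence was read for 8 min. Compound was added to 20 µg/mL final, and fluorescence (ex 622/em 670 nm) was read every 2 min for 12 min. Water served as control.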
# Staphylococcus aureus [22] = test: Ratio of MBC99.9 for methicillin-resistant Staphylococcus aureus in presence of 50% sheep serum to MBC99.9 for methicillin-resistant Staphylococcus aureus ATCC 29213 in presence of 50% sheep plasma; format: functional; summary of the method: as §1
# Klebsiella pneumoniae [23] = test: Antibacterial activity against drug-resistant carbapenemase producing Klebsiella pneumoniae clinical isolate KP-13-45 after 16 to 20 hrs by broth microdilution method; format: functional; summary of the method: as §2
# Staphylococcus aureus [24] = test: Disruption of 24 hrs cultured Staphylococcus aureus ATCC 29213 biofilm assessed as cell viability in biofilm at 64 ug/ml after 24 hrs by crystal violet staining-based assay (reference value: 15.96 log10CFU/ml); format: functional
# Staphylococcus aureus [25] = test: Antibacterial activity against Staphylococcus aureus ATCC 29213 after 16 to 20 hrs by broth microdilution method; format: functional; summary of the method: as §4
# Klebsiella pneumoniae [26] = test: Antibacterial activity against drug-resistant carbapenemase producing Klebsiella pneumoniae clinical isolate KP-14-8 after 16 to 20 hrs by broth microdilution method; format: functional; summary of the method: as §2
# Escherichia coli [27] = test: Antibacterial activity against drug-resistant NDM1 producing Escherichia coli clinical isolate Ecl-13-62 after 16 to 20 hrs by broth microdilution method; format: functional; summary of the method: as §2
smiles,measurement,setting,value
CCCCCCCC[N+](C)(C)CC(=O)Nc1ccc(C(=O)/C=C/c2ccccc2F)cc1.[Cl-],MBC,Staphylococcus aureus [1],32 µg/mL
same,MIC,Staphylococcus aureus [2],0.5 µg/mL
same,MIC,Escherichia coli [3],4 µg/mL
same,MIC,Escherichia coli [4],4 µg/mL
same,MIC,Staphylococcus aureus [5],0.5 µg/mL
same,Activity,Staphylococcus aureus [6],11.696 log10CFU/ml
same,MIC,Staphylococcus aureus [7],2 µg/mL
same,MIC,Escherichia coli [8],4 µg/mL
same,Activity,Staphylococcus aureus [9],Active
same,MIC,Escherichia coli [10],16 µg/mL
same,MBC,Staphylococcus aureus [11],8 µg/mL
same,MIC,Enterococcus faecalis,1 µg/mL
same,MIC,Escherichia coli [12],16 µg/mL
same,MIC,Escherichia coli [13],4 µg/mL
same,Activity,Staphylococcus aureus [14],Active
same,MIC,Klebsiella pneumoniae [15],4 µg/mL
same,MIC,Escherichia coli [16],4 µg/mL
same,Activity,Staphylococcus aureus [17],13.93 log10CFU/ml
same,Activity,Escherichia coli [18],Active
same,MIC,Klebsiella pneumoniae [19],4 µg/mL
same,MIC,Escherichia coli [20],16 µg/mL
same,Activity,Escherichia coli [21],Active
same,Ratio,Staphylococcus aureus [22],2
same,MIC,Klebsiella pneumoniae [23],4 µg/mL
same,Activity,Staphylococcus aureus [24],9.41 log10CFU/ml
same,MIC,Staphylococcus aureus [25],0.5 µg/mL
same,MIC,Klebsiella pneumoniae [26],4 µg/mL
same,MIC,Escherichia coli [27],4 µg/mL
